Measured values reported in ChEMBL document CHEMBL1136719, “[(3-Chlorophenyl)piperazinylpropyl]pyridazinones and analogues as potent antinociceptive agents” (2003).

Experiments:
Type in all cases: functional
[1] = species on record: Mus musculus; assay: Antinociceptive effect determined before treatment in the mouse hotplate test; set-up: unit not given beside the values
In short: (§1)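 Male Swiss albino mice (23-30 g) were placed on a plate held at 52.5 ± 0.1 °C. Fore or hind paw licking was the endpoint. Latency was timed before dosing and at intervals up to 60 min after, with a 45 s cutoff. Mice scoring below 12 or over 18 s in the pretest were excluded. Compounds were given in saline or 1% CMC at 10 mL/kg sc or po.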

[2] = tested on: Mus musculus; assay: Maximal analgesic dose required to cause antinociceptive effect in the mouse hot plate method by oral administration
[3] = tested on: Mus musculus; assay: Minimal nontoxic dose in the mouse hot plate method by subcutaneous administration
[4] = tested on: Mus musculus; assay: Antinociceptive effect expressed as licking latency determined at 10 mg/kg after 30 minutes of oral administration in the mouse hotplate test; in short: as §1
[5] = tested on: Mus musculus; assay: Antinociceptive effect expressed as licking latency determined at 10 mg/kg after 60 minutes of oral administration in the mouse hotplate test; in short: as §1
[6] = tested on: Mus musculus; assay: Percentage of analgesic efficacy compared to morphine at 8 mg/kg
In short: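 Analgesic efficacy was measured in the mouse hot-plate test (52.5 °C, paw-licking latency) at the maximal analgesic dose. It is expressed as a percentage of the maximal effect of morphine (8 mg/kg sc), which is taken as 100%.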

[7] = tested on: Mus musculus; assay: Antinociceptive effect expressed as licking latency determined at 10 mg/kg after 15 minutes of oral administration in the mouse hotplate test; in short: as §1
[8] = tested on: Mus musculus; assay: Percentage of antagonism exerted by reserpine at 2 mg/kg
[9] = tested on: Mus musculus; assay: Antinociceptive effect expressed as licking latency determined at 10 mg/kg after 45 minutes of oral administration in the mouse hotplate test; in short: as §1
[10] = tested on: Mus musculus; assay: Antinociceptive effect expressed as licking latency determined at 6 mg/kg after 15 minutes of subcutaneous administration in the mouse hotplate test; in short: as §1
[11] = tested on: Mus musculus; assay: Maximal analgesic dose required to cause antinociceptive effect in the mouse hot plate method by subcutaneous administration
[12] = tested on: Mus musculus; assay: Antinociceptive effect expressed as licking latency determined at 6 mg/kg after 60 minutes of subcutaneous administration in the mouse hotplate test; in short: as §1
[13] = tested on: Mus musculus; assay: Antinociceptive effect expressed as licking latency determined at 6 mg/kg after 45 minutes of subcutaneous administration in the mouse hotplate test; in short: as §1
[14] = tested on: Mus musculus; assay: Antinociceptive effect expressed as licking latency determined at 6 mg/kg after 30 minutes of subcutaneous administration in the mouse hotplate test; in short: as §1
[15] = tested on: Mus musculus; assay: Antinociceptive effect expressed as licking latency determined at 20 mg/kg after 60 minutes of subcutaneous administration in the mouse hotplate test; in short: as §1
[16] = tested on: Mus musculus; assay: Antinociceptive effect expressed as licking latency determined at 20 mg/kg after 30 minutes of subcutaneous administration in the mouse hotplate test; in short: as §1
[17] = tested on: Mus musculus; assay: Antinociceptive effect expressed as licking latency determined at 20 mg/kg after 15 minutes of subcutaneous administration in the mouse hotplate test; in short: as §1
[18] = tested on: Mus musculus; assay: Antinociceptive effect expressed as licking latency determined at 20 mg/kg after 45 minutes of subcutaneous administration in the mouse hotplate test; in short: as §1
[19] = tested on: Mus musculus; assay: Antinociceptive effect expressed as licking latency determined at 1 mg/kg after 60 minutes of subcutaneous administration in the mouse hotplate test; in short: as §1
[20] = tested on: Mus musculus; assay: Antinociceptive effect expressed as licking latency determined at 1 mg/kg after 15 minutes of subcutaneous administration in the mouse hotplate test; in short: as §1
[21] = tested on: Mus musculus; assay: Antinociceptive effect expressed as licking latency determined at 1 mg/kg after 30 minutes of subcutaneous administration in the mouse hotplate test; in short: as §1
[22] = tested on: Mus musculus; assay: Antinociceptive effect expressed as licking latency determined at 1 mg/kg after 45 minutes of subcutaneous administration in the mouse hotplate test; in short: as §1
[23] = tested on: Mus musculus; assay: Antinociceptive effect expressed as licking latency determined at 3 mg/kg after 30 minutes of subcutaneous administration in the mouse hotplate test; in short: as §1
[24] = tested on: Mus musculus; assay: Antinociceptive effect expressed as licking latency determined at 3 mg/kg after 15 minutes of subcutaneous administration in the mouse hotplate test; in short: as §1
[25] = tested on: Mus musculus; assay: Antinociceptive effect expressed as licking latency determined at 3 mg/kg after 45 minutes of subcutaneous administration in the mouse hotplate test; in short: as §1
[26] = tested on: Mus musculus; assay: Antinociceptive effect expressed as licking latency determined at 3 mg/kg after 60 minutes of subcutaneous administration in the mouse hotplate test; in short: as §1
[27] = tested on: Mus musculus; assay: Antinociceptive effect expressed as licking latency determined at 8 mg/kg after 45 minutes of subcutaneous administration in the mouse hotplate test
In short: (§2)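 Male Swiss albino mice (23-30 g), acclimatised 24 h at 23 ± 1 °C. Dosed sc in 10 mL kg⁻¹ of saline, 1% carboxymethylcellulose, or saline + DMSO 2:1 vehicle. Placed on a 52.5 ± 0.1 °C hot plate, timed to fore or hind paw licking. Pretest latency had to be 12–18 s. Cutoff was 45 s. Latency was read before dosing and at 15, 30, 45 and 60 min after.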

[28] = tested on: Mus musculus; assay: Antinociceptive effect expressed as licking latency determined at 8 mg/kg after 30 minutes of subcutaneous administration in the mouse hotplate test; in short: as §2
[29] = tested on: Mus musculus; assay: Antinociceptive effect expressed as licking latency determined at 8 mg/kg after 15 minutes of subcutaneous administration in the mouse hotplate test; in short: as §2
[30] = tested on: Mus musculus; assay: Antinociceptive effect expressed as licking latency determined at 8 mg/kg after 60 minutes of subcutaneous administration in the mouse hotplate test; in short: as §2

SMILES | Activity [1] | MNTD [3] [mg/kg] | Analgesic effect [6] [%] | Antagonism [8] [%] | MAD [11] [mg/kg] | Licking latency [15] | Licking latency [16] | Licking latency [17] | Licking latency [18] | further results
Cc1onc2c(=O)n(CCCN3CCN(c4cccc(Cl)c4)CC3)nc(-c3ccccc3)c12 | 15.1 | 50 | 75 | 94 |  |  |  |  |  | MAD [2]: 1 mg/kg; Licking latency [4]: 25.1; Licking latency [5]: 16.6; Licking latency [7]: 20.8; Licking latency [9]: 19.1
Cc1nn(CCCN2CCN(c3cccc(Cl)c3)CC2)c(=O)c(N)c1C(C)O (configuration not stated) | 14.5 | 40 | 101 | 100 | 0.3 |  |  |  |  | Licking latency [10]: 22.4; Licking latency [12]: 23.3; Licking latency [13]: 29.3; Licking latency [14]: 33.7
CCOC(=O)c1nn(CCCN2CCN(c3cccc(Cl)c3)CC2)c(=O)c2noc(C)c12 | 16 | 40 | 71 | 0 | 10 | 17.8 | 23.8 | 22.2 | 23.2 | 
C=Cc1c(C)nn(CCCN2CCN(c3cccc(Cl)c3)CC2)c(=O)c1N | 14.2 | 20 | 100 | 61 | 0.1 |  |  |  |  | Licking latency [19]: 22.6; Licking latency [20]: 21.3; Licking latency [21]: 33.5; Licking latency [22]: 28.2
Cc1noc2c(-c3ccccc3)nn(CCCN3CCN(c4cccc(Cl)c4)CC3)c(=O)c12 | 14.6 | 60 | 104 | 100 | 0.3 | 29.3 | 34.5 | 19.6 | 31.2 | 
Cc1nn(CCCN2CCN(c3cccc(Cl)c3)CC2)c(=O)c2noc(C)c12 | 16.6 | 40 | 72 | 92 | 10 | 17.6 | 24 | 18 | 22.6 | 
CC(=O)c1c(C)nn(CCCN2CCN(c3cccc(Cl)c3)CC2)c(=O)c1N | 15.5 | 20 | 100 | 0 | 0.1 |  |  |  |  | Licking latency [23]: 33.2; Licking latency [24]: 23.7; Licking latency [25]: 34.3; Licking latency [26]: 32.7
CN1CC[C@]23c4c5ccc(O)c4O[C@H]2[C@@H](O)C=C[C@H]3[C@H]1C5 [MORPHINE] | 14.6 | 30 | 100 | 0 | 0.2 |  |  |  |  | Licking latency [27]: 26.4; Licking latency [28]: 28.7; Licking latency [29]: 24.5; Licking latency [30]: 23.8
